Laboratory results as given in paper PMC3483880 (Pure and applied chemistry. Chimie pure et appliquee, 2012).
Values after ≈ are worked out from the molar mass of the structure shown. “Also recorded” adds a separate entry of the source. Read-outs that look alike come from different tables or passages of the source.

Experiments:
Murine macrophages = test: Toxicity towards murine macrophages; type: cell-based; settings: for IC50: read-out: Murine macrophages (IC50)
[1] = system: Leishmania donovani promastigotes; test: Antiprotozoal activity; type: cell-based; settings: for EC50: read-out: L. donovani promastigotes (EC50)
[2] = system: L. donovani promastigotes; settings: at 100 μg/mL; cited from earlier work
L. donovani = settings: cited from earlier work
human TopIB (hTopIB) = test: Inhibition of the relaxation activity of human TopIB; type: biochemical; settings: 3.125−100 μM acid 1, 30 min at 37°C
Summary of the method: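 Human TopIB relaxed supercoiled pHOT plasmid DNA alongside recombinant LdTopIB, with test compound at 3.125–100 µM and a DMSO vehicle lane. Reactions stopped with 1% SDS plus 6.1 µg proteinase K. Products resolved on agarose gel and stained with ethidium bromide. Supercoiled, nicked and relaxed topoisomer bands scored against a DNA-only lane (0.2 µg plasmid).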

[3] = molecular target: Leishmania DNA topoisomerase IB enzyme (LdTopIB) (Leishmania donovani, UniProt A0A3Q8IHS4+Q8WQM6); test: Inhibition of the relaxation activity of recombinant LdTopIB; type: biochemical; settings: plasmid DNA relaxation assay
Summary of the method: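 One unit of recombinant Leishmania donovani TopIB was incubated with negatively supercoiled pHOT plasmid DNA for 30 min at 37 °C, with test compound at 3.1–150 or 3.125–100 µM. A DMSO lane served as control. Reactions were stopped with 1% SDS plus 6.1 µg proteinase K. Products were separated on agarose gel and stained with ethidium bromide to score supercoiled, nicked and relaxed topoisomer bands.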

[4] = system: Leishmania donovani promastigotes; settings: earlier work; cited from earlier work

## CCCCCCCCCCCCCCCCOP(=O)([O-])OCC[N+](C)(C)C [miltefosine]
Murine macrophages; Mus musculus, Macrophage
  IC50: 1.9 ± 0.4 µM
[1]; Leishmania donovani
  EC50: 0.8 ± 0.1 µM

## CCCCCCCCCC(=O)O [n-decanoic acid]
[2]
  Effect on motility of L. donovani promastigotes: inhibited the motility

## CCCCCCCCCCCCCCCC(=O)O [n-hexadecanoic acid]
[2]
  Effect on motility of L. donovani promastigotes: inhibited the motility

## CCCCCCCCCCCC(=O)O [n-dodecanoic acid]
[2]
  Effect on motility of L. donovani promastigotes: inhibited the motility

## CCCCCCCC/C=C\CCCCCCCC(=O)O [oleic acid]
L. donovani
  MIC against L. donovani: 90 µM (≈ 25.4 µg/mL)
[2]
  Effect on motility of L. donovani promastigotes: no effect

## CCCCCCCCCC/C=C\CCCC(OC)C(=O)O (racemic) [Acid 1, (±)-2-methoxy-6Z-heptadecenoic acid]
Human TopIB (hTopIB)
  Inhibition of hTopIB (in words): not effective against hTopIB
Murine macrophages
  IC50: 484 ± 15.8 µM
[3]
  Inhibition of LdTopIB (in words): able to inhibit LdTopIB
[1]
  Effectiveness against L. donovani promastigotes (in words): not effective against L. donovani promastigotes
  EC50: 404 ± 11.9 µM

## CCCCCCCCCCCCCCCCCC(=O)O [n-octadecanoic acid]
L. donovani
  MIC against L. donovani: 1390 µM (≈ 395 µg/mL)

## CCCCCCCCCCCCCCCC(OC)C(=O)O (racemic) [Acid 3, (±)-2-methoxyheptadecanoic acid]
Murine macrophages
  IC50: > 1000 µM
[3]
  Inhibition of LdTopIB (in words): did not inhibit LdTopIB; also recorded: do not inhibit the enzyme; also recorded: not inhibiting the enzyme
[1]
  Effectiveness against L. donovani promastigotes (in words): not effective at all against the parasite
  EC50: > 1000 µM

## CCCCCCCCCCC#CCCCCC(=O)O [6-heptadecynoic, 6-heptadecynoic acid]
Murine macrophages
  Toxicity towards murine macrophages (in words): considerable toxicity towards murine macrophages
Murine macrophages; Mus musculus, Macrophage
  IC50: 21.3 ± 0.9 µM
[1]; Leishmania donovani
  EC50: 25.1 ± 1.4 µM

## CCCCCCCCCCCCCCCCCCCC(=O)O [n-eicosanoic acid]
[4]
  Effectiveness towards L. donovani promastigotes (in words): not effective at all

## CCCCCCCCCC/C=C\CCCCC(=O)O [6Z-heptadecenoic, 6Z-heptadecenoic acid]
Murine macrophages
  IC50: 44.4 ± 1.6 µM
[1]
  Effectiveness against L. donovani promastigotes (in words): not effective against L. donovani promastigotes
  EC50: > 100 µM

## CCCCCCCCCCCCCCCCC(=O)O [n-heptadecanoic, n-heptadecanoic acid]
Murine macrophages
  IC50: 52.6 ± 7.5 µM
[4]
  Effectiveness towards L. donovani promastigotes (in words): not effective at all
[1]
  Effectiveness against L. donovani promastigotes (in words): not effective at all against the parasite
  EC50: > 100 µM

## CCCCCCCCCCC#CCCCC(OC)C(=O)O (racemic) [Acid 2, (±)-2-methoxy-6-heptadecynoic acid]
Murine macrophages
  Toxicity towards murine macrophages (in words): did not display toxicity towards murine macrophages
  IC50: > 700 µM
[3]
  Inhibition of LdTopIB (in words): inhibit LdTopIB
[1]
  EC50: 74 ± 17.1 µM
